Source: ChEMBL document CHEMBL1156973, “(-)-Carbodine: enantiomeric synthesis and in vitro antiviral activity against various strains of influenza virus including H5N1 (avian influenza) and novel 2009 H1N1 (swine flu)” (Bioorg Med Chem Lett, 2010)

What was measured:
[1] = system: Influenza B virus; assay: Antiviral activity against Influenza B virus Malaysia/2506/2004 infected MDCK cells after 3 days by virus yield reduction assay; assay type: functional, B/Malaysia/2506/2004
In short: (§1)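 Yield reduction assay: MDCK cells got serial compound dilutions and ≤300 CCID50 virus, in triplicate. Progeny virus was titrated. EC90 is the concentration reducing the infectious titer by 90%, as the mean of triplicates.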

[2] = system: Influenza A virus; assay: Antiviral activity against Influenza A virus Vietnam/1203/ 2004H/H5N1 infected MDCK cells after 42 to 46 hrs by neutral red dye uptake assay; assay type: functional, organism-based, A/Viet Nam/1203/2004(H5N1); settings: Influenza A virus, A/Viet Nam/1203/2004(H5N1), MDCK
[3] = Selectivity ratio of IC50 for MDCK cells to EC50 for inhibition of virus-induced cytopathic effect of Influenza B virus Malaysia/2506/2004; assay type: cell-based; settings: dog, MDCK cells; read-out: Ratio IC50/EC50
In short: (§2)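 IC50 (50% inhibition of uninfected MDCK cells) divided by EC50 (concentration reducing virus-induced CPE by 50%, scored visually), both from replicate serial-dilution assays.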

[4] = system: H5N1 subtype; assay: Antiviral activity against Influenza A virus Duck/MN/1525/81/H5N1 infected MDCK cells assessed as inhibition of virus-induced cytopathic effect after 3 days; assay type: functional, organism-based, Influenza A virus (A/duck/Minnesota/1525/1981(H5N1)); settings: Influenza A virus, MDCK, 72 h
[5] = Selectivity ratio of IC50 for MDCK cells to EC50 for inhibition of virus-induced cytopathic effect of Influenza A virus Solomon Islands/03/2006/H1N1; assay type: cell-based; settings: dog; for selectivity ratio: MDCK cells, read-out: Ratio IC50/EC50; in short: as §2
[6] = system: H5N1 subtype; assay: Antiviral activity against Influenza A virus Gull/PA/4175/83/H5N1 infected MDCK cells after 42 to 46 hrs by neutral red dye uptake assay; assay type: functional, organism-based, Influenza A virus (A/gull/Pennsylvania/4175/83(H5N1)); settings: Influenza A virus, MDCK
[7] = system: H5N1 subtype; assay: Antiviral activity against Influenza A virus Gull/PA/4175/83/H5N1 infected MDCK cells after 3 days by virus yield reduction assay; assay type: functional, Influenza A virus (A/gull/Pennsylvania/4175/83(H5N1)); settings: 72 h
[8] = Selectivity ratio of IC50 for MDCK cells to EC50 for Influenza A virus Gull/PA/4175/83/H5N1 by neutral red dye uptake assay; assay type: ADME, cell-based; settings: dog, MDCK cells; read-out: Ratio IC50/EC50
In short: (§3)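 Neutral red uptake in MDCK cells: IC50 (50% inhibition of uninfected cells) divided by EC50 (50% inhibition of virus effect), both from replicate serial-dilution assays.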

[9] = system: Influenza A virus; assay: Antiviral activity against Influenza A virus Wisconsin/67/2005/H3N2 infected MDCK cells after 3 days by virus yield reduction assay; assay type: functional, Influenza A virus (A/Wisconsin/67/2005(H3N2)); settings: Influenza A virus, MDCK, 72 h; in short: as §1
[10] = system: Influenza A virus; assay: Antiviral activity against Influenza A virus California/07/2009 /H1N1 infected MDCK cells after 42 to 46 hrs by neutral red dye uptake assay; assay type: functional, organism-based, A/California/07/2009(H1N1); settings: Influenza A virus, A/California/07/2009(H1N1), MDCK
[11] = system: Influenza A virus; assay: Antiviral activity against Influenza A virus Vietnam/1203/ 2004H/H5N1 infected MDCK cells after 3 days by virus yield reduction assay; assay type: functional, A/Viet Nam/1203/2004(H5N1)
[12] = Selectivity ratio of IC50 for MDCK cells to EC50 for inhibition of virus-induced cytopathic effect of Influenza A virus Wisconsin/67/2005/H3N2; assay type: cell-based; settings: dog, MDCK cells; read-out: Ratio IC50/EC50; in short: as §2
[13] = system: H5N1 subtype; assay: Antiviral activity against Influenza A virus Duck/MN/1525/81/H5N1 infected MDCK cells after 42 to 46 hrs by neutral red dye uptake assay; assay type: functional, organism-based, Influenza A virus (A/duck/Minnesota/1525/1981(H5N1))
[14] = Selectivity ratio of IC50 for MDCK cells to EC50 for inhibition of virus-induced cytopathic effect of Influenza A virus Hong Kong/213/2003/H5N1; assay type: cell-based; settings: dog, read-out: Ratio IC50/EC50; in short: as §2
[15] = Selectivity ratio of IC50 for MDCK cells to EC50 for Influenza B virus Malaysia/2506/2004 by neutral red dye uptake assay; assay type: ADME, cell-based; settings: dog, MDCK cells; read-out: Ratio IC50/EC50; in short: as §3
[16] = system: Influenza A virus; assay: Antiviral activity against Influenza A virus Wisconsin/67/2005/H3N2 infected MDCK cells after 42 to 46 hrs by neutral red dye uptake assay; assay type: functional, organism-based, Influenza A virus (A/Wisconsin/67/2005(H3N2))
In short: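 Triplicate MDCK wells got serial compound dilutions, then ≤300 CCID50 of virus, with the same inoculum for all replicates. Antiviral effect was read by neutral red dye uptake. EC50 is the concentration giving 50% inhibition of the virus effect, as the mean of triplicates.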

[17] = Selectivity ratio of IC50 for MDCK cells to EC90 for Influenza A virus Gull/PA/4175/83/H5N1 by virus yield reduction assay; assay type: ADME, cell-based; settings: dog
In short: (§4)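 IC50 (50% inhibition of uninfected MDCK cells) divided by EC90 (concentration reducing the infectious virus titer by 90% in the yield reduction assay).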

[18] = Selectivity ratio of IC50 for MDCK cells to EC50 for Influenza A virus Solomon Islands/03/2006/H1N1 by neutral red dye uptake assay; assay type: ADME, cell-based; settings: dog; for selectivity ratio: MDCK cells, read-out: Ratio IC50/EC50; in short: as §3
[19] = Selectivity ratio of IC50 for MDCK cells to EC90 for Influenza A virus California/07/2009 /H1N1 by virus yield reduction assay; assay type: ADME, cell-based; settings: dog, MDCK cells; in short: as §4
[20] = Selectivity ratio of IC50 for MDCK cells to EC90 for Influenza A virus Wisconsin/67/2005/H3N2 by virus yield reduction assay; assay type: ADME, cell-based; settings: dog, MDCK cells; in short: as §4
[21] = Selectivity ratio of IC50 for MDCK cells to EC50 for inhibition of virus-induced cytopathic effect of Influenza A virus Duck/MN/1525/81/H5N1; assay type: cell-based; settings: dog, MDCK cells; read-out: Ratio IC50/EC50; in short: as §2
[22] = Selectivity ratio of IC50 for MDCK cells to EC90 for Influenza A virus Duck/MN/1525/81/H5N1 by virus yield reduction assay; assay type: ADME, cell-based; settings: dog, MDCK cells; in short: as §4
[23] = Selectivity ratio of IC50 for MDCK cells to EC90 for Influenza A virus Hong Kong/213/2003/H5N1 by virus yield reduction assay; assay type: ADME, cell-based; settings: dog, MDCK cells; in short: as §4
[24] = Selectivity ratio of IC50 for MDCK cells to EC50 for Influenza A virus Vietnam/1203/ 2004H/H5N1 by neutral red dye uptake assay; assay type: ADME, cell-based; settings: dog, MDCK cells; read-out: Ratio IC50/EC50; in short: as §3
[25] = system: H5N1 subtype; assay: Antiviral activity against Influenza A virus Gull/PA/4175/83/H5N1 infected MDCK cells assessed as inhibition of virus-induced cytopathic effect after 3 days; assay type: functional, organism-based, Influenza A virus (A/gull/Pennsylvania/4175/83(H5N1)); settings: Influenza A virus, MDCK, 72 h
[26] = system: Influenza A virus; assay: Antiviral activity against Influenza A virus California/07/2009 /H1N1 infected MDCK cells assessed as inhibition of virus-induced cytopathic effect after 3 days; assay type: functional, organism-based, A/California/07/2009(H1N1); settings: Influenza A virus, A/California/07/2009(H1N1), MDCK, 72 h
[27] = system: Influenza B virus; assay: Antiviral activity against Influenza B virus Malaysia/2506/2004 infected MDCK cells assessed as inhibition of virus-induced cytopathic effect after 3 days; assay type: functional, organism-based, B/Malaysia/2506/2004; settings: Influenza B virus, B/Malaysia/2506/2004, MDCK, 72 h
In short: (§5)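 Triplicate MDCK (ATCC CCL-34) wells got serial dilutions of compound. They were then inoculated with ≤300 CCID50, enough for ~100% CPE in control wells within 3 days, using the same inoculum for all replicates. CPE was scored visually. EC50 is the concentration reducing CPE by 50%, as the mean of triplicates.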

[28] = system: H5N1 subtype; assay: Antiviral activity against Influenza A virus Hong Kong/213/2003/H5N1 infected MDCK cells after 3 days by virus yield reduction assay; assay type: functional, Influenza A virus (A/Hong Kong/213/2003(H5N1)); settings: Influenza A virus, MDCK, 72 h
[29] = Selectivity ratio of IC50 for MDCK cells to EC50 for inhibition of virus-induced cytopathic effect of Influenza A virus California/07/2009 /H1N1; assay type: cell-based; settings: dog, MDCK cells; read-out: Ratio IC50/EC50; in short: as §2
[30] = system: H5N1 subtype; assay: Antiviral activity against Influenza A virus Hong Kong/213/2003/H5N1 infected MDCK cells after 42 to 46 hrs by neutral red dye uptake assay; assay type: functional, organism-based, Influenza A virus (A/Hong Kong/213/2003(H5N1))
[31] = Antiviral activity against Influenza A virus Solomon Islands/03/2006/H1N1 infected MDCK cells assessed as inhibition of virus-induced cytopathic effect after 3 days; assay type: functional, organism-based, Influenza A virus (A/Solomon Islands/3/2006(H1N1)); in short: as §5
[32] = Influenza B virus, B/Malaysia/2506/2004, MDCK, 72 h
[33] = Influenza A virus, A/Viet Nam/1203/2004(H5N1), MDCK

SMILES	EC50 [2] [µM]	selectivity ratio [3]	EC50 [4] [µM]	EC50 [6] [µM]	EC90 [7] [µM]	selectivity ratio [8]	EC90 [9] [µM]	EC50 [10] [µM]	selectivity ratio [12]	selectivity ratio [14]	selectivity ratio [15]	selectivity ratio [17]	selectivity ratio [19]	selectivity ratio [20]	selectivity ratio [21]	selectivity ratio [22]	selectivity ratio [23]	selectivity ratio [24]	EC50 [25] [µM]	EC50 [26] [µM]	further results
Nc1ccn([C@@H]2C[C@H](CO)[C@@H](O)[C@H]2O)c(=O)n1	1.5	> 690	1.8	1	1.6	> 414	2.5	1.6	> 259	> 591	> 518	> 259	> 109	> 166	> 230	> 39	> 197	> 276	0.8	1.3	EC90 [1]: 1.5 µM; Ratio IC50/EC50 ([5]; mdck): > 591; EC90 [11]: 5.7 µM; EC50 ([13]; mdck): 2 µM; EC50 ([16]; mdck): 2 µM; Ratio IC50/EC50 ([18]; mdck): > 690; EC50 [27]: 0.6 µM; EC90 [28]: 2.1 µM; selectivity ratio [29]: > 318; EC50 ([30]; mdck): 0.8 µM; EC50 ([31]; mdck): 0.7 µM
Nc1ccn([C@H]2C[C@@H](CO)[C@H](O)[C@@H]2O)c(=O)n1	> 41	< 10	> 414	> 41	> 41	< 10	> 41	> 414	< 10	< 10	< 10	< 10	1	< 10	1	1	< 10	< 10	> 41	> 414	EC90 [1, 32]: > 41 µM; selectivity ratio [5]: < 10; EC90 [11, 33]: > 41 µM; EC50 ([13]; Influenza A virus, MDCK): > 414 µM; EC50 ([16]; Influenza A virus, MDCK): > 41 µM; selectivity ratio [18]: < 10; EC50 [27]: > 41 µM; EC90 [28]: > 41 µM; selectivity ratio [29]: 1; EC50 ([30]; Influenza A virus, MDCK): > 41 µM; EC50 ([31]; Influenza A virus, MDCK, 72 h): > 41 µM
NC(=O)c1ncn([C@@H]2O[C@H](CO)[C@@H](O)[C@H]2O)n1 [RIBAVIRIN]	13.9	> 128	35.4	27.4	20.3	> 48	21.7	19.4	> 80	> 305	> 67	> 65	> 101	> 60	> 37	> 30	> 78	> 94	23.6	11.2	EC90 [1, 32]: 22.2 µM; selectivity ratio [5]: > 56; EC90 [11, 33]: 11.6 µM; EC50 ([13]; Influenza A virus, MDCK): 32.5 µM; EC50 ([16]; Influenza A virus, MDCK): 20.2 µM; selectivity ratio [18]: > 52; EC50 [27]: 10.2 µM; EC90 [28]: 16.8 µM; selectivity ratio [29]: > 117; EC50 ([30]; Influenza A virus, MDCK): 9.4 µM; EC50 ([31]; Influenza A virus, MDCK, 72 h): 23.3 µM
